Data taken from ChEMBL document CHEMBL3407391, “Ether analogues of DPA-714 with subnanomolar affinity for the translocator protein (TSPO)” (Eur J Med Chem, 2015).

Tests used:
C6 = experiment: Induction of pregnenolone production in rat C6 cells at 40 uM after 2 hrs by ELISA based steroidogenesis assay relative to control; format: functional
Method in brief: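 C6 glioma cells grown in DMEM with 10% FBS at 37 °C, 5% CO2, then seeded at 1×10^4 cells/well and washed three times with simple salts medium (HEPES/NaOH pH 7.4, 0.1% BSA). Cells were exposed to compound at 40 μM in salts medium with trilostane (25 μM) and SU 10603 (10 μM) for 2 h at 37 °C, DMSO ≤0.5%. Secreted pregnenolone was measured by ELISA; 6–9 replicates.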

Translocator protein [1] = biological target: Translocator protein (Homo sapiens, UniProt P30536); experiment: Inhibition of human TSPO
Translocator protein [2] = biological target: T1, Translocator protein (Rattus norvegicus, UniProt P16257); parameters: species or system Wistar, Kidney
Translocator protein [3] = biological target: T1, Translocator protein; experiment: Inhibition of rat TSPO

T1 sequence (P16257 whole entry, looked up): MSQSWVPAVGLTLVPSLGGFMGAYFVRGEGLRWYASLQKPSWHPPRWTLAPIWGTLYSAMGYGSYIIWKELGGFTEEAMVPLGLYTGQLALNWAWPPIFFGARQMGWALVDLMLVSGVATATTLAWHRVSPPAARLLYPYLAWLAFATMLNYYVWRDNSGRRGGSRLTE
Sequence of Translocator protein (Homo sapiens, UniProt P30536) (P30536 whole entry): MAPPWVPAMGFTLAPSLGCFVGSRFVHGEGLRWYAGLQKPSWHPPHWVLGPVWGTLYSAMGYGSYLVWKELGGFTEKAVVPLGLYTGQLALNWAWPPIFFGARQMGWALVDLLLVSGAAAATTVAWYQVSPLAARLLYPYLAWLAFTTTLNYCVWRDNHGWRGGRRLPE

CCC(C)N(C)C(=O)c1cc2ccccc2c(-c2ccccc2Cl)n1 (stereo unspecified) [PK-11195]
Activity (C6): 166.5%

CCN(CC)C(=O)Cc1c(-c2ccc(OCc3ccc(F)cc3)cc2)nn2c(C)cc(C)nc12
Activity (C6): 311.7%

COc1ccc(OC)c(CN(C(C)=O)c2cc(F)ccc2Oc2ccccc2)c1
Ki (Translocator protein [1]): 0.2 nM

CCN(CC)C(=O)Cc1c(-c2ccc(OCC3CCCCC3)cc2)nn2c(C)cc(C)nc12
Activity (C6): 134.2%

CCN(CC)C(=O)Cc1c(-c2ccc(OCc3cccc(F)c3)cc2)nn2c(C)cc(C)nc12
Ki (Translocator protein [2]): 0.47 nM | Activity (C6): 281.2%

CCN(CC)C(=O)Cc1c(-c2ccc(OCC(C)C)cc2)nn2c(C)cc(C)nc12
Activity (C6): 206.5%

CCN(CC)C(=O)Cc1c(-c2ccc(OCc3cccc(C(F)(F)F)c3)cc2)nn2c(C)cc(C)nc12
Ki (Translocator protein [2]): 0.67 nM | Activity (C6): 230%

COc1ccccc1CN(C(C)=O)c1cnccc1Oc1ccccc1
Ki (Translocator protein [3]): 0.7 nM | Ki (Translocator protein [1]): 2.5 nM

CCN(CC)C(=O)Cc1c(-c2ccc(OCC3CC3)cc2)nn2c(C)cc(C)nc12
Activity (C6): 226.3%

CCN(CC)C(=O)Cc1c(-c2ccc(OCc3ccccc3)cc2)nn2c(C)cc(C)nc12
Activity (C6): 262.4%

CCN(CC)C(=O)Cc1c(-c2ccc(OCc3ccccc3F)cc2)nn2c(C)cc(C)nc12
Activity (C6): 161.5%

CCN(CC)C(=O)Cc1c(-c2ccc(OC3CCCC3)cc2)nn2c(C)cc(C)nc12
Ki (Translocator protein [2]): 1.5 nM | Activity (C6): 273.4%

CCN(CC)C(=O)Cc1c(-c2ccc(OC(C)C)cc2)nn2c(C)cc(C)nc12
Activity (C6): 165%

CCN(CC)C(=O)Cc1c(-c2ccc(OCC3CCCC3)cc2)nn2c(C)cc(C)nc12
Activity (C6): 173.9%

CCN(CC)C(=O)Cc1c(-c2ccc(OCc3ccc(C(F)(F)F)cc3)cc2)nn2c(C)cc(C)nc12
Ki (Translocator protein [2]): 1.6 nM | Activity (C6): 189.9%

CCN(CC)C(=O)Cc1c(-c2ccc(OC3CCC3)cc2)nn2c(C)cc(C)nc12
Ki (Translocator protein [2]): 0.86 nM | Activity (C6): 184.3%

CCN(CC)C(=O)Cc1c(-c2ccc(OCCc3ccccc3)cc2)nn2c(C)cc(C)nc12
Activity (C6): 254%

CCN(CC)C(=O)Cc1c(-c2ccc(OCC3CCC3)cc2)nn2c(C)cc(C)nc12
Activity (C6): 298.4%

CCN(CC)C(=O)Cc1c(-c2ccc(OCc3ccccc3C(F)(F)F)cc2)nn2c(C)cc(C)nc12
Ki (Translocator protein [2]): 1.4 nM | Activity (C6): 331.7%
